Data published in PMC8959088 (Journal of the American Chemical Society, 2022).

Molecular target: KIX domain of p300/CBP (KIX–MLL interaction) (Mus musculus, UniProt P45481)
Test: competition fluorescence polarization assay, inhibition of KIX–MLL interaction
Type: binding
In short: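 Competition fluorescence polarization format: test peptidomimetic competes with fluorescently labeled MLL peptide for KIX, and Ki is derived from the competition data.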

Chain of KIX domain of p300/CBP (KIX–MLL interaction) (P45481 586-665 limits assumed): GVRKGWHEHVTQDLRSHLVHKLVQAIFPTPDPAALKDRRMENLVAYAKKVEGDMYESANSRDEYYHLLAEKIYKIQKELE

Ki: > 1000 µM
Substance: Ac-SDIMDFVLKNTP-NH2 [MLL^847–858, Ac-SDIMDFVLKNTP-NH2]
